# ChEMBL document CHEMBL1153736, “Application of ring-closing metathesis macrocyclization to the development of Tsg101-binding antagonists” (Bioorg Med Chem Lett, 2010)
# Numbered stars: 1 amine (or outer) side, 2 acyl side, 3 side chain; on linkers, the order of the positions; unused ones are H or OH. Bridge positions count the residues as written; N and C are the ends. Square brackets hold non-standard residues; d marks the D form. Peptide text beside a SMILES is read from it. * marks the point of attachment. Fluorescein(5-NHCS) = O=C1OC2(c3ccc(O)cc3Oc3cc(O)ccc32)c2cc(NC(=S)*)ccc21; Gly(N-but-3-enyl) = O=C(CN(CCC=[*:3])[*:1])[*:2]; X3 = O=C(CN(CCCCCCC=[*:3])[*:1])[*:2]; N(7-octenyl)Gly = C=CCCCCCCNCC(=O)O; X1 = O=C(CN(CCCC=[*:3])[*:1])[*:2]; X2 = O=C(CN(CC=[*:3])[*:1])[*:2]; Ava = NCCCCC(=O)O
# Target: T1, Tumor susceptibility gene 101 protein (Homo sapiens, UniProt Q99816)
# T1 sequence (Q99816 whole entry): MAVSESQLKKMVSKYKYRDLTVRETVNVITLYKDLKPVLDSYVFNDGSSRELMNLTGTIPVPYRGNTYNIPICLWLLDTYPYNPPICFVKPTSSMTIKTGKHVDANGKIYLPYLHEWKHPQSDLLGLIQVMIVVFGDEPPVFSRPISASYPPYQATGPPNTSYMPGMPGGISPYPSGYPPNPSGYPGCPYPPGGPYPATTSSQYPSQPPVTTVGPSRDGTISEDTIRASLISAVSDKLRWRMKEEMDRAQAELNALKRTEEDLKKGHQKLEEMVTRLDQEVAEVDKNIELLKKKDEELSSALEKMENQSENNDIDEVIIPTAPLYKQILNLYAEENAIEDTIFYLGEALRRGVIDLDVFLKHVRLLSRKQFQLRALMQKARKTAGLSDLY
# Assay: Binding affinity to ubiquitin E2 variant domain of human Tsg101 by fluorescent anisotropy
# Conditions: not given
row,Kd [µM],Molecule
1,> 500,C[C@@H]1NC(=O)[C@H]([C@@H](C)O)NC(=O)[C@@H]2CCCN2C(=O)[C@H](CCC(=O)O)NC(=O)CN(C(=O)CCCCNC(=S)Nc2ccc3c(c2)C2(OC3=O)c3ccc(O)cc3Oc3cc(O)ccc32)CCC/C=C\CN(CC(N)=O)C(=O)[C@H](CCC(=O)O)NC(=O)[C@@H]2CCCN2C(=O)[C@@H]2CCCN2C1=O
2,> 500,C[C@@H]1NC(=O)[C@H]([C@@H](C)O)NC(=O)[C@@H]2CCCN2C(=O)[C@H](CCC(=O)O)NC(=O)CN(C(=O)CCCCNC(=S)Nc2ccc3c(c2)C2(OC3=O)c3ccc(O)cc3Oc3cc(O)ccc32)CCCCC/C=C\CN(CC(N)=O)C(=O)[C@H](CCC(=O)O)NC(=O)[C@@H]2CCCN2C(=O)[C@@H]2CCCN2C1=O
3,108,C[C@@H]1NC(=O)[C@H]([C@@H](C)O)NC(=O)[C@@H]2CCCN2C(=O)CN(C(=O)[C@@H]2CCCN2C(=O)CCCCNC(=S)Nc2ccc3c(c2)C2(OC3=O)c3ccc(O)cc3Oc3cc(O)ccc32)CCCCC=CCN(CC(N)=O)C(=O)[C@H](CCC(=O)O)NC(=O)[C@@H]2CCCN2C(=O)[C@@H]2CCCN2C1=O
4,> 500,C[C@@H]1NC(=O)[C@H]([C@@H](C)O)NC(=O)[C@@H]2CCCN2C(=O)[C@H](CCC(=O)O)NC(=O)CN(C(=O)CCCCNC(=S)Nc2ccc3c(c2)C2(OC3=O)c3ccc(O)cc3Oc3cc(O)ccc32)CCC=CCN(CC(N)=O)C(=O)[C@H](CCC(=O)O)NC(=O)[C@@H]2CCCN2C(=O)[C@@H]2CCCN2C1=O
5,> 500,C[C@@H]1NC(=O)[C@H]([C@@H](C)O)NC(=O)[C@@H]2CCCN2C(=O)[C@H](CCC(=O)O)NC(=O)CN(C(=O)CCCCNC(=S)Nc2ccc3c(c2)C2(OC3=O)c3ccc(O)cc3Oc3cc(O)ccc32)CCCC/C=C\CN(CC(N)=O)C(=O)[C@H](CCC(=O)O)NC(=O)[C@@H]2CCCN2C(=O)[C@@H]2CCCN2C1=O
6,106,C[C@@H]1NC(=O)[C@H]([C@@H](C)O)NC(=O)[C@@H]2CCCN2C(=O)[C@H](CCC(=O)O)NC(=O)CN(C(=O)CCCCNC(=S)Nc2ccc3c(c2)C2(OC3=O)c3ccc(O)cc3Oc3cc(O)ccc32)CCC/C=C\CCCCCCN(CC(N)=O)C(=O)[C@H](CCC(=O)O)NC(=O)[C@@H]2CCCN2C(=O)[C@@H]2CCCN2C1=O
7,171,C[C@@H]1NC(=O)[C@H]([C@@H](C)O)NC(=O)[C@@H]2CCCN2C(=O)CN(C(=O)[C@@H]2CCCN2C(=O)CCCCNC(=S)Nc2ccc3c(c2)C2(OC3=O)c3ccc(O)cc3Oc3cc(O)ccc32)CC/C=C\CN(CC(=O)N[C@@H](CCC(=O)O)C(N)=O)C(=O)[C@@H]2CCCN2C(=O)[C@@H]2CCCN2C1=O ({Fluorescein(5-NHCS)-Ava}-P[Gly(N-but-3-enyl)]PTAPP[X2]E-NH2; staple (Z) 2-8)
8,> 500,C[C@@H]1NC(=O)[C@H]([C@@H](C)O)NC(=O)[C@@H]2CCCN2C(=O)CN(C(=O)[C@@H]2CCCN2C(=O)CCCCNC(=S)Nc2ccc3c(c2)C2(OC3=O)c3ccc(O)cc3Oc3cc(O)ccc32)CCCC=CCN(CC(=O)N[C@@H](CCC(=O)O)C(N)=O)C(=O)[C@@H]2CCCN2C(=O)[C@@H]2CCCN2C1=O ({Fluorescein(5-NHCS)-Ava}-P[X1]PTAPP[X2]E-NH2; staple 2-8)
9,218,C[C@@H]1NC(=O)[C@H]([C@@H](C)O)NC(=O)[C@@H]2CCCN2C(=O)CN(C(=O)[C@@H]2CCCN2C(=O)CCCCNC(=S)Nc2ccc3c(c2)C2(OC3=O)c3ccc(O)cc3Oc3cc(O)ccc32)C/C=C\CN(CC(=O)N[C@@H](CCC(=O)O)C(N)=O)C(=O)[C@@H]2CCCN2C(=O)[C@@H]2CCCN2C1=O ({Fluorescein(5-NHCS)-Ava}-P[X2]PTAPP[X2]E-NH2; staple (Z) 2-8)

# System: HeLa
# Assay: Cellular uptake in human HeLa cells assessed as fluorescence intensity by FACS analysis relative to control
# Type: ADME, cell-based
# Conditions: in the assay text read “fluorescence microscopy” for “FACS analysis”
# Procedure, shortened: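 Uptake of FITC-tagged peptide-peptoid hybrids was measured by fluorescence microscopy. The value is the average fluorescence intensity of treated cells, quantified from at least 20 cells taken from 4–6 fields, each field holding about 5 cells.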
row,Drug uptake [%],Molecule
1,328,C[C@@H]1NC(=O)[C@H]([C@@H](C)O)NC(=O)[C@@H]2CCCN2C(=O)[C@H](CCC(=O)O)NC(=O)CN(C(=O)CCCCNC(=S)Nc2ccc3c(c2)C2(OC3=O)c3ccc(O)cc3Oc3cc(O)ccc32)CCCCCC/C=C\CCCCCCN(CC(N)=O)C(=O)[C@H](CCC(=O)O)NC(=O)[C@@H]2CCCN2C(=O)[C@@H]2CCCN2C1=O
2,77,C[C@@H]1NC(=O)[C@H]([C@@H](C)O)NC(=O)[C@@H]2CCCN2C(=O)CN(C(=O)[C@@H]2CCCN2C(=O)CCCCNC(=S)Nc2ccc3c(c2)C2(OC3=O)c3ccc(O)cc3Oc3cc(O)ccc32)CC/C=C\CCCCCCN(CC(N)=O)C(=O)[C@H](CCC(=O)O)NC(=O)[C@@H]2CCCN2C(=O)[C@@H]2CCCN2C1=O
3,199,C[C@@H]1NC(=O)[C@H]([C@@H](C)O)NC(=O)[C@@H]2CCCN2C(=O)CN(C(=O)[C@@H]2CCCN2C(=O)CCCCNC(=S)Nc2ccc3c(c2)C2(OC3=O)c3ccc(O)cc3Oc3cc(O)ccc32)CCCCCC/C=C\CCCCCCN(CC(N)=O)C(=O)[C@H](CCC(=O)O)NC(=O)[C@@H]2CCCN2C(=O)[C@@H]2CCCN2C1=O
4,98,C=CCN(CC(N)=O)C(=O)[C@H](CCC(=O)O)NC(=O)[C@@H]1CCCN1C(=O)[C@@H]1CCCN1C(=O)[C@H](C)NC(=O)[C@@H](NC(=O)[C@@H]1CCCN1C(=O)CN(CC=C)C(=O)[C@@H]1CCCN1C(=O)CCCCNC(=S)Nc1ccc2c(c1)C1(OC2=O)c2ccc(O)cc2Oc2cc(O)ccc21)[C@@H](C)O
5,100,C[C@@H]1NC(=O)[C@H]([C@@H](C)O)NC(=O)[C@@H]2CCCN2C(=O)[C@H](CCC(=O)O)NC(=O)CN(C(=O)CCCCNC(=S)Nc2ccc3c(c2)C2(OC3=O)c3ccc(O)cc3Oc3cc(O)ccc32)CC/C=C\CCCCCCN(CC(N)=O)C(=O)[C@H](CCC(=O)O)NC(=O)[C@@H]2CCCN2C(=O)[C@@H]2CCCN2C1=O
6,35,C=CCCCCCCN(CC(=O)N[C@@H](CCC(=O)O)C(=O)N1CCC[C@H]1C(=O)N[C@H](C(=O)N[C@@H](C)C(=O)N1CCC[C@H]1C(=O)N1CCC[C@H]1C(=O)N[C@@H](CCC(=O)O)C(=O)N(CCCCCCC=C)CC(N)=O)[C@@H](C)O)C(=O)CCCCNC(=S)Nc1ccc2c(c1)C1(OC2=O)c2ccc(O)cc2Oc2cc(O)ccc21
7,42,C=CCCCCCCN(CC(N)=O)C(=O)[C@H](CCC(=O)O)NC(=O)[C@@H]1CCCN1C(=O)[C@@H]1CCCN1C(=O)[C@H](C)NC(=O)[C@@H](NC(=O)[C@@H]1CCCN1C(=O)CN(CCCCCCC=C)C(=O)[C@@H]1CCCN1C(=O)CCCCNC(=S)Nc1ccc2c(c1)C1(OC2=O)c2ccc(O)cc2Oc2cc(O)ccc21)[C@@H](C)O
8,74,"C=CCN(CC(=O)N[C@@H](CCC(=O)O)C(=O)N1CCC[C@H]1C(=O)N[C@H](C(=O)N[C@@H](C)C(=O)N1CCC[C@H]1C(=O)N1CCC[C@H]1C(=O)N[C@@H](CCC(=O)O)C(=O)N(CC=C)CC(N)=O)[C@@H](C)O)C(=O)CCCCNC(=S)Nc1ccc2c(c1)C1(OC2=O)c2ccc(O)cc2Oc2cc(O)ccc21 (stereo in doubt; 1'-(1,1))"
9,76,C[C@@H]1NC(=O)[C@H]([C@@H](C)O)NC(=O)[C@@H]2CCCN2C(=O)CN(C(=O)[C@@H]2CCCN2C(=O)CCCCNC(=S)Nc2ccc3c(c2)C2(OC3=O)c3ccc(O)cc3Oc3cc(O)ccc32)CC/C=C/CCCCCCN(CC(=O)N[C@@H](CCC(=O)O)C(N)=O)C(=O)[C@@H]2CCCN2C(=O)[C@@H]2CCCN2C1=O ({Fluorescein(5-NHCS)-Ava}-P[Gly(N-but-3-enyl)]PTAPP[X3]E-NH2; staple (E) 2-8)
10,45,C=CCCCCCCN(CC(=O)N1CCC[C@H]1C(=O)N[C@H](C(=O)N[C@@H](C)C(=O)N1CCC[C@H]1C(=O)N1CCC[C@H]1C(=O)N(CCCCCCC=C)CC(=O)N[C@@H](CCC(=O)O)C(N)=O)[C@@H](C)O)C(=O)[C@@H]1CCCN1C(=O)CCCCNC(=S)Nc1ccc2c(c1)C1(OC2=O)c2ccc(O)cc2Oc2cc(O)ccc21 ({Fluorescein(5-NHCS)-Ava}-P[N(7-octenyl)Gly]PTAPP[N(7-octenyl)Gly]E-NH2)
11,200,C[C@@H]1NC(=O)[C@H]([C@@H](C)O)NC(=O)[C@@H]2CCCN2C(=O)CN(C(=O)[C@@H]2CCCN2C(=O)CCCCNC(=S)Nc2ccc3c(c2)C2(OC3=O)c3ccc(O)cc3Oc3cc(O)ccc32)CCCCCC/C=C\CCCCCCN(CC(=O)N[C@@H](CCC(=O)O)C(N)=O)C(=O)[C@@H]2CCCN2C(=O)[C@@H]2CCCN2C1=O ({Fluorescein(5-NHCS)-Ava}-P[X3]PTAPP[X3]E-NH2; staple (Z) 2-8)
12,100,C[C@@H]1NC(=O)[C@H]([C@@H](C)O)NC(=O)[C@@H]2CCCN2C(=O)[C@H](CCC(=O)O)NC(=O)CN(C(=O)CCCCNC(=S)Nc2ccc3c(c2)C2(OC3=O)c3ccc(O)cc3Oc3cc(O)ccc32)CC/C=C/CCCCCCN(CC(=O)N[C@@H](CCC(=O)O)C(N)=O)C(=O)[C@@H]2CCCN2C(=O)[C@@H]2CCCN2C1=O ({Fluorescein(5-NHCS)-Ava}-[Gly(N-but-3-enyl)]EPTAPP[X3]E-NH2; staple (E) 1-8)
13,40,C=CCCCCCCN(CC(=O)N[C@@H](CCC(=O)O)C(=O)N1CCC[C@H]1C(=O)N[C@H](C(=O)N[C@@H](C)C(=O)N1CCC[C@H]1C(=O)N1CCC[C@H]1C(=O)N(CCCCCCC=C)CC(=O)N[C@@H](CCC(=O)O)C(N)=O)[C@@H](C)O)C(=O)CCCCNC(=S)Nc1ccc2c(c1)C1(OC2=O)c2ccc(O)cc2Oc2cc(O)ccc21 ({Fluorescein(5-NHCS)-Ava}-[N(7-octenyl)Gly]EPTAPP[N(7-octenyl)Gly]E-NH2)
14,74,H-PEPTAPPEE-OH
